Measured values taken from ChEMBL document CHEMBL4145471, “New 1,5 and 2,5-disubstituted tetrazoles-dependent activity towards surface barrier of Candida albicans” (Eur J Med Chem, 2018).

Assays:
[1] = system: Candida albicans; experiment: Antifungal activity against Candida albicans ATCC 90028 assessed as inhibition of metabolic activity at 1.25 ug/ml after 48 hrs in presence of 80 ug/ml fluconazol by XTT assay relative to control; format: functional; details: values are per cent of control
Summary of the method: (§1)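 Checkerboard against strain ATCC 90028, inoculum per M27-A3: fluconazole 80-1.25 µg/mL on one axis, tetrazole 80-1.25 µg/mL on the other. Plates at 35°C for 48 h, then XTT metabolic reduction read at 475 nm (660 nm reference). Activity is the drop in mean absorbance against untreated growth control. FICs and their summed FIC index are taken at 50% reduction in metabolic activity.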

[2] = system: Candida albicans; experiment: Synergistic antifungal activity against Candida albicans ATCC 90028 at 1.25 ug/ml after 48 hrs in presence of 80 ug/ml fluconazol by checkerboard assay relative to control; format: functional
Summary of the method: (§2)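 Checkerboard per M27-A3 against ATCC 90028: fluconazole at 80–1.25 µg/mL horizontally and partner compound at 80–1.25 µg/mL vertically, 100 µL yeast inoculum per well, 35°C for 48 h. After 48 h, metabolic activity was measured by XTT reduction at 475 nm (660 nm reference) relative to untreated growth control. FIC index is the sum of the FICs; <1 was defined as synergism and >1 as antagonism.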

[3] = system: Candida albicans; experiment: Antifungal activity against Candida albicans ATCC 90028 assessed as metabolic activity at 80 ug/ml after 48 hrs in presence of 5 ug/ml fluconazol by XTT assay relative to control
[4] = system: Candida albicans; experiment: Antifungal activity against Candida albicans ATCC 90028 assessed as metabolic activity at 80 ug/ml after 48 hrs in presence of 2.5 ug/ml fluconazol by XTT assay relative to control
[5] = system: Candida albicans; experiment: Synergistic antifungal activity against Candida albicans ATCC 90028 at 5 ug/ml after 48 hrs in presence of 20 ug/ml fluconazol by checkerboard assay relative to control; format: functional
Summary of the method: (§3)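 Checkerboard in C. albicans ATCC 90028, inoculum prepared per CLSI M27-A3 in RPMI. Fluconazole serially diluted 80-1.25 µg/mL across the plate against the partner compound at 80-1.25 µg/mL final. Incubated 48 h at 35°C. Metabolic activity read by XTT reduction at 475 nm (660 nm reference), given as % of the untreated growth control.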

[6] = system: Candida albicans; experiment: Synergistic antifungal activity against Candida albicans ATCC 90028 at 80 ug/ml after 48 hrs in presence of 20 ug/ml fluconazol by checkerboard assay relative to control; format: functional; summary of the method: as §3
[7] = system: Candida albicans; experiment: Synergistic antifungal activity against Candida albicans ATCC 90028 at 40 ug/ml after 48 hrs in presence of 1.25 ug/ml fluconazol by checkerboard assay relative to control; format: functional; summary of the method: as §3
[8] = system: Candida albicans; experiment: Synergistic antifungal activity against Candida albicans ATCC 90028 at 10 ug/ml after 48 hrs in presence of 2.5 ug/ml fluconazol by checkerboard assay relative to control; format: functional
Summary of the method: (§4)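 Checkerboard microdilution (M27-A3) on C. albicans ATCC 90028 in RPMI 1640: fluconazole (80-1.25 µg/mL) crossed with tetrazole (80-1.25 µg/mL final), incubated at 35°C for 48 h. Growth by OD405 at 18 and 48 h, endpoint taken as 100% inhibition. FIC index = sum of the two agents' FICs; <1 synergism, >1 antagonism.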

[9] = system: Candida albicans; experiment: Antifungal activity against Candida albicans ATCC 90028 at 0.5 ug/ml after 48 hrs relative to control; format: functional
Summary of the method: (§5)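 Planktonic broth microdilution per M27-A3 in MOPS-buffered RPMI 1640 (pH 7.0), final inoculum 1.8×10^3 cells/mL, compounds 0.0313–16 µg/mL from 1600 µg/mL stocks in ethanol or DMSO. Incubated at 35°C without agitation; OD405 read at 18 and 48 h. % inhibition was derived from test, sterility (no inoculum) and solvent growth-control wells. Amphotericin B at 0.5 µg/mL served as the 100% control.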

[10] = system: Candida albicans; experiment: Antifungal activity against Candida albicans ATCC 90028 at 0.125 ug/ml after 18 hrs relative to control; format: functional; summary of the method: as §5
[11] = system: Candida albicans; experiment: Synergistic antifungal activity against Candida albicans ATCC 90028 at 1.25 ug/ml after 48 hrs in presence of 5 ug/ml fluconazol by checkerboard assay relative to control; format: functional; summary of the method: as §2
[12] = system: Candida albicans; experiment: Antifungal activity against Candida albicans ATCC 90028 assessed as inhibition of metabolic activity at 2.5 ug/ml after 48 hrs in presence of 10 ug/ml fluconazol by XTT assay relative to control; format: functional; details: values are per cent of control
Summary of the method: (§6)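 C. albicans ATCC 90028 in checkerboard: fluconazole serial dilutions (80-1.25 µg/mL) crossed with tetrazole (80-1.25 µg/mL final), M27-A3 inoculum in RPMI 1640, 35°C for 48 h. Metabolic activity measured by XTT reduction, read at 475 nm (660 nm reference). Activity expressed relative to untreated growth control absorbance.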

[13] = system: Candida albicans; experiment: Antifungal activity against Candida albicans ATCC 90028 at 16 ug/ml after 48 hrs relative to control; format: functional; summary of the method: as §5
[14] = system: Candida albicans; experiment: Antifungal activity against Candida albicans ATCC 90028 at 0.125 ug/ml after 48 hrs relative to control; format: functional; summary of the method: as §5
[15] = system: Candida albicans; experiment: Antifungal activity against Candida albicans ATCC 90028 assessed as inhibition of metabolic activity at 5 ug/ml after 48 hrs in presence of 1.25 ug/ml fluconazol by XTT assay relative to control; format: functional; details: values are per cent of control; summary of the method: as §1
[16] = system: Candida albicans; experiment: Synergistic antifungal activity against Candida albicans ATCC 90028 at 5 ug/ml after 48 hrs in presence of 5 ug/ml fluconazol by checkerboard assay relative to control; format: functional; details: ATCC 90028, 48 h, read-out: GI; summary of the method: as §3
[17] = system: Candida albicans; experiment: Antifungal activity against Candida albicans ATCC 90028 assessed as inhibition of metabolic activity at 2.5 ug/ml after 48 hrs in presence of 5 ug/ml fluconazol by XTT assay relative to control; format: functional; details: values are per cent of control; summary of the method: as §6
[18] = system: Candida albicans; experiment: Synergistic antifungal activity against Candida albicans ATCC 90028 at 2.5 ug/ml after 48 hrs in presence of 80 ug/ml fluconazol by checkerboard assay relative to control; format: functional; summary of the method: as §4
[19] = system: Candida albicans; experiment: Antifungal activity against Candida albicans ATCC 90028 assessed as inhibition of metabolic activity at 5 ug/ml after 48 hrs in presence of 10 ug/ml fluconazol by XTT assay relative to control; format: functional; details: values are per cent of control; summary of the method: as §1
[20] = system: Candida albicans; experiment: Antifungal activity against Candida albicans ATCC 90028 assessed as metabolic activity at 20 ug/ml after 48 hrs in presence of 80 ug/ml fluconazol by XTT assay relative to control
[21] = system: Candida albicans; experiment: Antifungal activity against Candida albicans ATCC 90028 assessed as metabolic activity at 20 ug/ml after 48 hrs in presence of 1.25 ug/ml fluconazol by XTT assay relative to control
[22] = system: Candida albicans; experiment: Antifungal activity against Candida albicans ATCC 90028 assessed as inhibition of metabolic activity at 2.5 ug/ml after 48 hrs in presence of 40 ug/ml fluconazol by XTT assay relative to control; format: functional; details: values are per cent of control; summary of the method: as §6

Compound	residual activity [1] [%]	growth inhibition (GI) [2] [%]	Metabolic activity [3] [%]	Metabolic activity [4] [%]	growth inhibition (GI) [5] [%]	growth inhibition (GI) [6] [%]	growth inhibition (GI) [7] [%]	growth inhibition (GI) [8] [%]	Activity [9] [%]	Activity [10] [%]	growth inhibition (GI) [11] [%]	residual activity [12] [%]	Activity [13] [%]	Activity [14] [%]	residual activity [15] [%]	inhibition of growth at 5 µg/mL [16] [%]	residual activity [17] [%]	growth inhibition (GI) [18] [%]	residual activity [19] [%]	Metabolic activity [20] [%]	also measured
ClCCCn1nnnc1-c1ccccc1Cl	62.42	99.49	100	59.43	99.67	99.74	99.93	99.41	99.22	100	98.74	64.55	99.39	99.43	79.99	98.8	100	99.49	66.6	81.77	Metabolic activity [21]: 0%; residual activity [22]: 97.62%
CCOC(=O)CCn1nnc(-c2ccccc2)n1	66.82	99.51	100	64.31	99.58	99.59	99.56	99.62	99.31	99.13	98.99	71.01	99.65	99.18	88.02	99.1	95.38	99.54	69.35	94.76	Metabolic activity [21]: 90.68%; residual activity [22]: 92.82%
Cc1ccc(-c2nnn(CCCN3CCOCC3)n2)cc1	100	99.54	100	78.22	99.16	99.71	99.57	98.46	99.18	99.57	99.86	85.87	99.44	98.96	100	98.7	100	99.19	81.48	69.42	Metabolic activity [21]: 76.07%; residual activity [22]: 100%
